pIC50: −log10 of the molar value.
How the values were obtained:
[1] = Inhibition of rat small intestinal maltase after 30 mins
[2] = target: T1, Sucrase-isomaltase, intestinal (Rattus norvegicus, UniProt P23739); test: Inhibition of rat small intestinal sucrase after 30 mins
In short: (§1)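 Enzyme source was rat small-intestinal brush-border membrane vesicles suspended in 0.1 M maleate buffer, pH 6.0. Substrate solutions were maltose 74 mM (maltase), sucrose 74 mM (sucrase) and isomaltose 7.4 mM (isomaltase). Glucose was measured by glucose oxidase. IC50 was read graphically from % inhibition versus log concentration.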

[3] = target: T1, Sucrase-isomaltase, intestinal; test: Inhibition of rat small intestinal isomaltase after 30 mins
In short: as §1

[4] = target: Sucrase-isomaltase, intestinal (Rattus norvegicus) (UniProt P23739); settings: 100 ug/ml
[5] = target: Lysosomal alpha-glucosidase (Rattus norvegicus) (UniProt Q6P7A9); settings: 100 ug/ml
Lysosomal alpha-glucosidase (Rattus norvegicus), sequence (Q6P7A9 whole entry): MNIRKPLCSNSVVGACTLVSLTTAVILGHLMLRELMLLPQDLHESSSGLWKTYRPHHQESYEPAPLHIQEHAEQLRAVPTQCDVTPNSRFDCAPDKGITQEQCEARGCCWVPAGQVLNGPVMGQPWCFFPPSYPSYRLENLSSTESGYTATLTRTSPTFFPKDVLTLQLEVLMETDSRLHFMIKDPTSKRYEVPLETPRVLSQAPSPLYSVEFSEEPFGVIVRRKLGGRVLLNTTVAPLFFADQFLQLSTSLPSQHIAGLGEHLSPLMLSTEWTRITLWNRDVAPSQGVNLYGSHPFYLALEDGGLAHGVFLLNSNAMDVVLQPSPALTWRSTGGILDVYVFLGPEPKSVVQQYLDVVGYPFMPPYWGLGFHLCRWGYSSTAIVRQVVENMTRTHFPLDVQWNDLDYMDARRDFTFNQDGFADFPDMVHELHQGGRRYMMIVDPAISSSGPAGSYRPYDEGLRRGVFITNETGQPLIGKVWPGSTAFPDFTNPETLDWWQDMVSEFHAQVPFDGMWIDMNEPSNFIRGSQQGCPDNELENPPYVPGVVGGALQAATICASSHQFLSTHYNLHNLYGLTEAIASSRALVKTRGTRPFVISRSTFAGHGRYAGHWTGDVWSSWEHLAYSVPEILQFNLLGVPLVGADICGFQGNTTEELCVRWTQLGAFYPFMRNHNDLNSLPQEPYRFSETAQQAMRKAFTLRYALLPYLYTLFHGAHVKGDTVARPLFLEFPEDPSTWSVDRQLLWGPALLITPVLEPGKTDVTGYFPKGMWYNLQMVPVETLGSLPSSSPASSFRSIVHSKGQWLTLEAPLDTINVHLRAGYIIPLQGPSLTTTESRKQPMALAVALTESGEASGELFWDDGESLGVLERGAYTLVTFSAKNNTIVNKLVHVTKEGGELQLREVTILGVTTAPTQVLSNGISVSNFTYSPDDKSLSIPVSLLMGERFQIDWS

T1 sequence (P23739 1-1013 limits assumed): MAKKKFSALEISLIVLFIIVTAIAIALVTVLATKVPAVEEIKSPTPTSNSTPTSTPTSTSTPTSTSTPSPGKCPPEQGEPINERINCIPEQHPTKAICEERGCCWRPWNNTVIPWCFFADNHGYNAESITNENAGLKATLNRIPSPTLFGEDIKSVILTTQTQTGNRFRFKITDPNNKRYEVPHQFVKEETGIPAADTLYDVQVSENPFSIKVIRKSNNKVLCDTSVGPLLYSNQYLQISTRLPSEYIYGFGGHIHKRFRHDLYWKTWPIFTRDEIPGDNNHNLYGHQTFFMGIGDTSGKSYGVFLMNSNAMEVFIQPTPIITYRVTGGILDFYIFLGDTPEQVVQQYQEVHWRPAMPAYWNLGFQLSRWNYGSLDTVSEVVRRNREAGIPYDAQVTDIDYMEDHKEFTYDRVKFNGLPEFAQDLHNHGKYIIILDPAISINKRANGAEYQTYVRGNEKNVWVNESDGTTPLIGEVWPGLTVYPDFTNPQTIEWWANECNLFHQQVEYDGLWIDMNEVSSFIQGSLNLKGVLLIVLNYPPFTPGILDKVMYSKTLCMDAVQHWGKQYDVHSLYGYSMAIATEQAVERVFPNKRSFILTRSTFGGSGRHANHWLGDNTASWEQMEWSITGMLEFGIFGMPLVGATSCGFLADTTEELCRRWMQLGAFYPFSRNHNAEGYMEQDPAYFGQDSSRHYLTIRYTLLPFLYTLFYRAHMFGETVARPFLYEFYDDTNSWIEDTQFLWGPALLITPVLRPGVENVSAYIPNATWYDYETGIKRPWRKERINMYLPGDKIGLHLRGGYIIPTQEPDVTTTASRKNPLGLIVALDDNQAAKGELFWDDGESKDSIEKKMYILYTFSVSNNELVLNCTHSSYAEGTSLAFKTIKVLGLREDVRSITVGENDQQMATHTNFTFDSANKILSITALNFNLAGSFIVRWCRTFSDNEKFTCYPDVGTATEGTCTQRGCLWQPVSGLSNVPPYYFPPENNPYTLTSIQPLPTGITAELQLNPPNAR
T1 sequence (P23739 1014-1841 limits assumed): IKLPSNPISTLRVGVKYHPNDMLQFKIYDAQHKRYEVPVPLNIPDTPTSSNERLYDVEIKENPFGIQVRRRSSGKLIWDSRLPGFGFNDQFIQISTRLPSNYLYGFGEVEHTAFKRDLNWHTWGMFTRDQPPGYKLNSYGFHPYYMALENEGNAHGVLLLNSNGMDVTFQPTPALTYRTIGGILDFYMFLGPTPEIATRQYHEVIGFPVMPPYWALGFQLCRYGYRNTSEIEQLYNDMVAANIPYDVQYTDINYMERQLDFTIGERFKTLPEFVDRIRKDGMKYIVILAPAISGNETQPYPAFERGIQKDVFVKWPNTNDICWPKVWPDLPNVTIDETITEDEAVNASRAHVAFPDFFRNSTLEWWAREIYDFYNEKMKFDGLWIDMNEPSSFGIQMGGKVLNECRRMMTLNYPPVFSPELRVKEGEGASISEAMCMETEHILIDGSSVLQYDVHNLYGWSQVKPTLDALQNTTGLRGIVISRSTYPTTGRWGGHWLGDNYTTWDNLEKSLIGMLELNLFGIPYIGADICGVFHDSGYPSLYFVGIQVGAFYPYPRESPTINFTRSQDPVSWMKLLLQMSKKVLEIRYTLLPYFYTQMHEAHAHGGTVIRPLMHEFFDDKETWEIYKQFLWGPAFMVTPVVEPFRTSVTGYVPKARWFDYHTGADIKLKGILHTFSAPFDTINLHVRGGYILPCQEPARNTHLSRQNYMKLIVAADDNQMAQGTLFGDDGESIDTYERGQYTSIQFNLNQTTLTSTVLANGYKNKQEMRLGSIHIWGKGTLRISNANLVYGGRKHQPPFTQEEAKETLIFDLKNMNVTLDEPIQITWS
Sucrase-isomaltase, intestinal (Rattus norvegicus), sequence (P23739 1-1013 limits assumed): as the sequence (P23739 1-1013 limits assumed) above
Sucrase-isomaltase, intestinal (Rattus norvegicus), sequence (P23739 1014-1841 limits assumed): as the sequence (P23739 1014-1841 limits assumed) above

`O=S(=O)([O-])O[C@@H](CO)[C@H](O)C[S@+]1C[C@@H](O)[C@H](O)[C@H]1CO` [SALACINOL] showed a pIC50 [1] of 5.28.
With `O=S(=O)([O-])O[C@@H]([C@H](O)[C@@H](O)CO)[C@H](O)C[S@+]1C[C@@H](O)[C@H](O)[C@H]1CO` [PONKORANOL] the pIC50 [2] was < 4.00.
For `O=S(=O)([O-])O[C@H]([C@@H](O)[C@@H](O)[C@H](O)CO)[C@H](O)C[S+]1C[C@@H](O)[C@H](O)[C@H]1CO` (stereo not given in full), the pIC50 [3] was 4.80, the pIC50 [2] was < 3.63 and the inhibition [4] was 8%. The inhibition [5] was 25%.
For `O=S(=O)([O-])O[C@H]([C@@H](O)[C@H](O)[C@@H](O)CO)[C@H](O)C[S+]1C[C@@H](O)[C@H](O)[C@H]1CO` (stereo not given in full), the pIC50 [3] was 5.07, the pIC50 [2] was < 3.63 and the inhibition [4] was 28%. It also gave an inhibition [5] of 32%.
`O=S(=O)([O-])OC[C@H](O)C[S@+]1C[C@@H](O)[C@H](O)[C@H]1CO` [SALAPRINOL] gave a pIC50 [3] of 5.59 and a pIC50 [2] of 6.54.
Work on `O=S(=O)([O-])O[C@@H]([C@H](O)[C@H](O)[C@@H](O)CO)[C@H](O)C[S+]1C[C@@H](O)[C@H](O)[C@H]1CO` (stereo not given in full) [KOTALANOL] yielded a pIC50 [1] of 5.14.
Work on `OCC(CO)N[C@H]1C[C@](O)(CO)[C@@H](O)[C@H](O)[C@H]1O` [VOGLIBOSE] yielded a pIC50 [2] of 5.92.
With `O=S(=O)([O-])O[C@H]([C@@H](O)[C@H](O)[C@H](O)CO)[C@H](O)C[S+]1C[C@@H](O)[C@H](O)[C@H]1CO` (stereo not given in full) the pIC50 [3] was 5.05, the pIC50 [2] was < 3.63 and the inhibition [4] was 34%. For the same molecule, the inhibition [5] was 45%.
`O=S(=O)([O-])O[C@H]([C@@H](O)[C@@H](O)[C@@H](O)CO)[C@H](O)C[S+]1C[C@@H](O)[C@H](O)[C@H]1CO` (stereo not given in full) showed a pIC50 [3] of 4.60 and a pIC50 [2] of 4.64.

From ChEMBL document CHEMBL1765068, “Role of the side chain stereochemistry in the α-glucosidase inhibitory activity of kotalanol, a potent natural α-glucosidase inhibitor” (Bioorg Med Chem, 2011)
